Reference: ChEMBL document CHEMBL3244421, “Antiarrhythmic activity of some N-alkylbispidinebenzamides” (J Med Chem, 1979)

Legend:
Mus musculus [1] = assay: Antiarrhythmic activity in ip dosed CF1 mouse assessed as protection against chloroform-induced ventricular fibrillation; type: functional; conditions: CF1, Heart
Procedure, shortened: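 Adult female CF1 mice; protection against ventricular fibrillation provoked by chloroform exposure, used as the first screen of antiarrhythmic activity.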

Mus musculus [2] = assay: Ratio of LD50 for CF1 mouse to ED50 for antiarrhythmic activity in CF1 mouse; parameters: species or system Heart
[3] = Acute toxicity in ip dosed CF1 mouse; type: organism-based; conditions: in vivo
[4] = Antiarrhythmic activity in New Zealand rabbit left atrium assessed as reduction in maximum following frequency (MFF); type: functional, Oryctolagus cuniculus, Cardiac atrium
Procedure, shortened: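 Left atria from male New Zealand white rabbits, mounted in Krebs-Henseleit buffer at 35 °C and aerated with 95% O2-5% CO2. Driven by 10-ms square-wave pulses at five times threshold voltage. Control maximum following frequency (MFF) was determined first, then MFF reduction at 1, 3, 13, 33 and 133 μM. ED25 (concentration reducing MFF to 75% of control) was estimated from dose-response curves.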

[5] = Toxicity in New Zealand rabbit assessed as reduction in force of left atrial contraction; type: tissue-based, Oryctolagus cuniculus, Cardiac atrium
[6] = Ratio of ED25 for reduction in force of left atrial contraction in New Zealand rabbit to ED25 for reduction in maximum following frequency in New Zealand rabbit left atrium; parameters: species or system Oryctolagus cuniculus, Cardiac atrium

Row | Structure (SMILES) | ED50 (Mus musculus [1]) [µmol/kg] | Ratio LD50/ED50 (Mus musculus [2]) | LD50 [3] [µmol/kg] | ED25 [4] [µM] | ED25 [5] [µM] | Ratio [6]
1 | CCCCN1CC2CC(C1)CN(C(=O)c1ccc(OC)cc1)C2.O=C(O)/C=C/C(=O)O | 106 | 4.6 | 488 | – | – | –
2 | CCCCN1CC2CC(C1)CN(C(=O)c1ccccc1)C2.Cl | 242 | 2.07 | 500 | – | – | –
3 | CN1CC2CC(C1)CN(C(=O)c1ccccc1)C2.O=C(O)/C=C/C(=O)O | 85 | 7.29 | 621 | 400 | > 400 | –
4 | CN1CC2CC(C1)CN(C(=O)c1ccc(Cl)c(Cl)c1)C2.O=C(O)/C=C/C(=O)O | 470 | 1.05 | 492 | – | – | –
5 | CC(C)N(CCC(C(N)=O)(c1ccccc1)c1ccccn1)C(C)C (stereo not given) [DISOPYRAMIDE] | 90 | 5.77 | 517 | 18 | 56 | 3.11
6 | COc1ccc(C(=O)N2CC3CC(CN(C)C3)C2)cc1.O=C(O)/C=C/C(=O)O | 78 | 5.93 | 463 | 500 | > 400 | –
7 | COc1cc(C(=O)N2CC3CC(CN(C)C3)C2)cc(OC)c1OC.O=C(O)/C=C/C(=O)O | 137 | 3.91 | 535 | – | – | –
8 | CN1CC2CC(C1)CN(C(=O)c1ccc(Cl)cc1)C2.O=C(O)/C=C/C(=O)O | 49 | 10.89 | 535 | 110 | 400 | 3.64
9 | CCCCN1CC2CC(C1)CN(C(=O)c1ccc(Cl)cc1)C2.O=C(O)/C=C/C(=O)O | 134 | 3.45 | 463 | – | – | –
10 | CCCCN1CC2CC(C1)CN(C(=O)c1ccc(Cl)c(Cl)c1)C2.O=C(O)/C=C/C(=O)O | 223 | 2.71 | 605 | – | – | –
